# Active and inactive are the calls of the source. The rule behind the calls is not given here.
# Columns and labels:
# SW480-ADH [1] = assay: Effect on cellular PIP4K2B mRNA level in human SW480-ADH cells at 10 '-9 to 10 '-7 M after 48 hrs by RT-PCR analysis; type: functional, cell-based
# Procedure, shortened: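 SW480-ADH cells treated 48 h in medium with charcoal-treated FCS; vehicle controls. Quantitative RT-PCR: 95 °C 10 min, then 40 cycles of 95 °C 15 s and 60 °C 30 s. Expression normalized to RPLP0 by comparative C_T method. Measurements in triplicate.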
# Mus musculus [2] = assay: Toxicity in CD-1 mouse assessed as body weight loss at 0.3 ug/kg, ip administered every other day for 3 weeks measured on day 21; type: organism-based; conditions: in vivo, 0.0003 mg/kg, 504 h
# Procedure, shortened: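 Female CD-1 mice, 6–8 weeks, six per group. Dosed ip in sesame oil every other day for three weeks; vehicle controls. Body weight recorded every other day.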
# Mus musculus [3] = assay: Increase in serum Calcium levels in CD-1 mouse at 0.3 ug/kg, ip administered every other day for 3 weeks measured on day 21; type: functional
# Procedure, shortened: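 Female CD-1 mice, 6–8 weeks, six per group. Dosed ip in sesame oil every other day for three weeks; vehicle controls. Serum calcium measured with a colorimetric calcium kit a day after the last dose (day 21). Shown as percentage of calcium increase over untreated mice, with the 1α,25-(OH)₂D₃ group set to 100%. SD reported.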
# SW480-ADH [4] = assay: Induction of human SW480-ADH cell differentiation assessed as formation of compact epithelioid islands of highly adherent cells at 10 '-8 M after 48 hrs by phase-contrast microscopy; type: functional, cell-based
# Procedure, shortened: (§1)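 SW480-ADH colon cancer cells were treated for 48 h with compound or vehicle in medium with charcoal-treated FCS. Differentiation was scored as compact epithelioid islands of highly adherent cells. A representative experiment is shown.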
# SW480-ADH [5] = assay: Induction of human SW480-ADH cell differentiation assessed as formation of compact epithelioid islands of highly adherent cells at 10 '-7 M after 48 hrs by phase-contrast microscopy; type: functional, cell-based; procedure, shortened: as §1
# MCF7 = assay: Antiproliferative activity against human MCF7 cells at 10 '-7 M after 48 hrs by MTT assay relative to untreated-control; type: functional, cell-based
# Procedure, shortened: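 MCF-7 cells seeded at 5 × 10⁴ per well, treated 24 h later for 48 h in medium with charcoal-treated FCS; vehicle controls. MTT (0.5 μg/μL) added for 1 h, medium removed, formazan dissolved in DMSO, absorbance read at 570 nm. Three individual experiments averaged; SD shown.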
# Vitamin D3 receptor [6] = molecular target: T1, Vitamin D3 receptor (Homo sapiens, UniProt P11473); assay: Binding affinity to VDR assessed as inhibition of fluorescent ligand by fluorescence polarization competition assay
# T1 sequence (P11473 whole entry): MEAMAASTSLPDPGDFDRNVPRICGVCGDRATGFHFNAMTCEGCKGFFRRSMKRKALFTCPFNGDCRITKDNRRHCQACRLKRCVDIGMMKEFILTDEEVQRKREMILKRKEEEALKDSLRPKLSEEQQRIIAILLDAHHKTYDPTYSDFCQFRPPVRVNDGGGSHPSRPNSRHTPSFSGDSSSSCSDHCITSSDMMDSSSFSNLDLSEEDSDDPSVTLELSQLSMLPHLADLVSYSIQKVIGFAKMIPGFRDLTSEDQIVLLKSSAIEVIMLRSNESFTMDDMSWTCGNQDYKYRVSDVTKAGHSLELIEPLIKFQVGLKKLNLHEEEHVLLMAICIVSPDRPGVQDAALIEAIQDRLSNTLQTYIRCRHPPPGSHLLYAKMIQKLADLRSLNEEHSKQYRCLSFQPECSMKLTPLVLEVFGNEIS
# Vitamin D3 receptor [7] = molecular target: T1, Vitamin D3 receptor; assay: Agonist activity at VDR in human MCF7 cells assessed as transcription of CYP24A1 gene after 24 hrs by luciferase reporter gene assay; type: functional, cell-based
IC50 (Vitamin D3 receptor [6]) [µM],EC50 (Vitamin D3 receptor [7]) [µM],SMILES,Activity (SW480-ADH [1]),Activity (Mus musculus [2]),Activity (Mus musculus [3]) [%],Activity (SW480-ADH [4]),Activity (SW480-ADH [5]),Activity (MCF7)
0.0273,0.00904,C=C1/C(=C\C=C2/CC[C@@H](CCCCCCC(C)(C)O)[C@]3(C)[C@@H]([C@H](C)CCO)CC[C@@H]23)C[C@@H](O)C[C@@H]1O,inactive,Non-toxic,18,inactive,Active,Active
,,C=C1/C(=C\C=C2/CCC[C@]3(C)[C@@H]([C@H](C)CCCC(C)(C)O)CC[C@@H]23)C[C@@H](O)C[C@@H]1O [CALCITRIOL],inactive,Non-toxic,100,Active,Active,Active
0.0157,0.00574,C=C1/C(=C\C=C2/CC[C@@H](CCCCCCC(C)(C)O)[C@]3(C)[C@@H]([C@H](C)CCCO)CC[C@@H]23)C[C@@H](O)C[C@@H]1O,inactive,Non-toxic,1,inactive,Active,Active
0.0209,0.00819,C=C1/C(=C\C=C2/CC[C@@H](CCCCCCC(C)(C)O)[C@]3(C)[C@@H]([C@H](C)CO)CC[C@@H]23)C[C@@H](O)C[C@@H]1O,inactive,Non-toxic,0,inactive,Active,Active

# Source: ChEMBL document CHEMBL2169862, “Synthesis and biological evaluation of 1α,25-dihydroxyvitamin D₃ analogues with a long side chain at C12 and short C17 side chains” (J Med Chem, 2012)
